Source: ChEMBL document CHEMBL1122519, “Bispyridinamines: a new class of topical antimicrobial agents as inhibitors of dental plaque” (1984)
Values after ≈ are worked out from the molar mass of the structure shown.

What was measured:
Pseudomonas aeruginosa = assay: Compound is evaluated for the antimicrobial minimum inhibitory concentration against Pseudomonas aeruginosa MGH-1; type: functional
Streptococcus mutans [1] = assay: Compound is evaluated for the effect of saliva upon the antiplaque activity at 50% of saliva and at 0.025 percentage of compound; - = No plaque accumulation; type: functional, organism-based
Procedure, shortened: (§1)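 Hydroxylapatite plate antiplaque assay against S. mutans run for 48 h, with two 1-min exposures to aqueous compound per 24 h. Growth medium contained 0, 5 or 50% pooled human saliva (paraffin-stimulated, centrifuged, filtered, membrane-sterilized). Plaque was stained with FD&C Red No. 3 and graded none, slight or moderate. Staining potential was scored on plates run without inoculum and graded none or slight.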

Streptococcus mutans [2] = assay: Compound is evaluated for the effect of saliva upon the staining potential at 0% of saliva and at 0.01 percentage of compound; + = Slight staining; type: functional, organism-based; procedure, shortened: as §1
Streptococcus mutans [3] = assay: Compound is evaluated for the effect of saliva upon the antiplaque activity at 0% of saliva and at 0.025 percentage of compound; - = No plaque accumulation; type: functional, organism-based; procedure, shortened: as §1
Streptococcus mutans [4] = assay: Compound is evaluated for the effect of saliva upon the antiplaque activity at 0% of saliva and at 0.05 percentage of compound; + = Slight staining; type: functional, organism-based; procedure, shortened: as §1
Streptococcus mutans [5] = assay: Compound is evaluated for the effect of saliva upon the antiplaque activity at 50% of saliva and at 0.025 percentage of compound; + = Slight staining; type: functional, organism-based; procedure, shortened: as §1
Streptococcus mutans [6] = assay: Compound is evaluated for minimal bactericidal concentration against plaque formation for Streptococcus mutans; type: functional, organism-based
Procedure, shortened: (§2)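 Preformed in vitro plaques of S. mutans NCTC 10449 or A. viscosus M-100 were grown on ceramic hydroxylapatite under anaerobic conditions at 37 °C in sucrose-supplemented medium. Plaques were immersed for 30 min at 37 °C in compound at 0.3–20 mM, rinsed, and moved to broth containing bromocresol purple. Kill was judged by no acid production, no turbidity increase and no growth on plating at 48 h. Plaques were run in quadruplicate.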

Staphylococcus aureus = assay: Compound is evaluated for the antimicrobial minimum inhibitory concentration against Staphylococcus aureus (Smith); type: functional
Procedure, shortened: (§3)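 Serial twofold tube dilution in tryptose phosphate broth. Each compound was prepared as a 1000 μg/mL aqueous stock and diluted in double-strength broth, then 2×10^5 cells were added. Tubes were incubated aerobically at 37 °C for 24 h. The MIC was taken as the lowest concentration with no visible growth.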

Escherichia coli [7] = assay: Antimicrobial minimum inhibitory concentration against Escherichia coli AB1932-1; type: functional; procedure, shortened: as §3
Streptococcus mutans [8] = assay: Compound is evaluated for the effect of saliva upon the antiplaque activity at 50% of saliva and at 0.01 percentage of compound; + = Slight plaque accumulation; type: functional, organism-based; procedure, shortened: as §1
Streptococcus mutans [9] = assay: Compound is evaluated for the effect of saliva upon the antiplaque activity at 0% of saliva and at 0.05 percentage of compound; - = No plaque accumulation; type: functional, organism-based; procedure, shortened: as §1
Escherichia coli [10] = assay: Antimicrobial minimum inhibitory concentration against Escherichia coli 100/B22; type: functional; procedure, shortened: as §3
Streptococcus mutans [11] = assay: Compound is evaluated for the effect of saliva upon the antiplaque activity at 50% of saliva and at 0.01 percentage of compound; - = No staining; type: functional, organism-based; procedure, shortened: as §1
Escherichia coli [12] = assay: Minimum inhibitory concentration against Escherichia coli (Vogel); type: functional; procedure, shortened: as §3
Streptococcus mutans [13] = assay: Compound is evaluated for the effect of saliva upon the antiplaque activity at 0% of saliva and at 0.025 percentage of compound; + = Slight staining; type: functional, organism-based; procedure, shortened: as §1
Streptococcus sanguinis = assay: Compound is evaluated for plaque-bactericidal index (PBI) against Streptococcus sanguis 10558; type: functional
Streptococcus mutans [14] = assay: Compound is evaluated for the effect of saliva upon the antiplaque activity at 50% of saliva and at 0.05 percentage of compound; - = No plaque accumulation; type: functional, organism-based; procedure, shortened: as §1
[15] = Compound is evaluated for stain index; type: functional
Procedure, shortened: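 Ratio of the minimum concentration staining a plaque-free ceramic hydroxylapatite plate to the minimum plaque-inhibiting concentration, both run under the same conditions. Plates got two 1-min soaks (0.1–0.001%), each followed by air-drying, then a water rinse. They were then held 24 h anaerobically at 37 °C in sucrose beef-extract medium, with or without S. mutans OMZ-61, repeated once. Staining was 1-min 1% FD&C Red No. 3, scored visually.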

Actinomyces naeslundii = assay: Compound is evaluated for plaque-bactericidal index (PBI) against Actinomyces naeslundii 631; type: functional
Actinomyces viscosus [16] = assay: Compound is evaluated for minimal bactericidal concentration against plaque formation for Actinomyces viscosus; type: functional, organism-based; procedure, shortened: as §2
Streptococcus mutans [17] = assay: Compound is evaluated for the effect of saliva upon the antiplaque activity at 50% of saliva and at 0.05 percentage of compound; + = Slight staining; type: functional, organism-based; procedure, shortened: as §1
Streptococcus mutans [18] = assay: Compound is evaluated for minimum plaque inhibitory concentration using a standard test organism, Streptococcus mutans OMZ-61; type: functional
Procedure, shortened: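 S. mutans OMZ-61 in pH 7.0 beef extract–trypticase medium with 0.5% sucrose. Sterile ceramic hydroxylapatite plates got two 1-min soaks in 0.1–0.001% compound, each followed by 1-min air-drying, then a 5-min water rinse. Plates were put in inoculated medium at 37 °C anaerobically for 24 h. The cycle was repeated for a second 24 h. Plaque was stained with 1% FD&C Red No. 3. Value is the lowest concentration completely preventing plaque.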

Klebsiella pneumoniae = assay: Minimum inhibitory concentration against Klebsiella pneumonia 39645; type: functional; procedure, shortened: as §3
Streptococcus mutans [19] = assay: Compound is evaluated for the effect of saliva upon the antiplaque activity at 0% of saliva and at 0.01 percentage of compound; - = No plaque accumulation; type: functional, organism-based; procedure, shortened: as §1
Streptococcus mutans [20] = assay: Compound is evaluated for plaque-bactericidal index (PBI) against Streptococcus mutans 10449; type: functional
Actinomyces viscosus [21] = assay: Compound is evaluated for plaque-bactericidal index (PBI) against Actinomyces viscosus M-100; type: functional
Proteus mirabilis = assay: Compound is evaluated for the antimicrobial minimum inhibitory concentration against Proteus mirabilis MGH-1; type: functional; procedure, shortened: as §3

With `N=C(NCCCCCCNC(=N)NC(=N)Nc1ccc(Cl)cc1)NC(=N)Nc1ccc(Cl)cc1` [CHLORHEXIDINE] the MIC (Pseudomonas aeruginosa) was 15.6 µg/mL (≈ 30.9 µM), the Plaque accum (Streptococcus mutans [1]) was “No plaque accumulation” and the Staining potential (Streptococcus mutans [2]) was “No staining”. The Plaque accum (Streptococcus mutans [3]) was “No plaque accumulation”, the Staining potential (Streptococcus mutans [4]) was “No staining” and the Staining potential (Streptococcus mutans [5]) was “No staining”. For the same molecule, the Concentration (Streptococcus mutans [6]) was 3.2 mM, the MIC (Staphylococcus aureus) was 0.2 µg/mL (≈ 0.396 µM) and the MIC (Escherichia coli [7]) was 0.5 µg/mL (≈ 0.989 µM). For the same molecule, the Plaque accum (Streptococcus mutans [8]) was “No plaque accumulation”, the Plaque accum (Streptococcus mutans [9]) was “No plaque accumulation” and the MIC (Escherichia coli [10]) was 1 µg/mL (≈ 1.98 µM). The Staining potential (Streptococcus mutans [11]) was “No staining”, the MIC (Escherichia coli [12]) was 0.5 µg/mL (≈ 0.989 µM) and the Staining potential (Streptococcus mutans [13]) was “No staining”. The PBI (Streptococcus sanguinis) was 32, the Plaque accum (Streptococcus mutans [14]) was “No plaque accumulation” and the Stain index [15] was 1. For the same molecule, the PBI (Actinomyces naeslundii) was 19.2, the Concentration (Actinomyces viscosus [16]) was 1.6 mM and the Staining potential (Streptococcus mutans [17]) was “No staining”. The “Min plague Inhibitory” value (Streptococcus mutans [18]) was 0.005%, the MIC (Klebsiella pneumoniae) was 3.9 µg/mL (≈ 7.72 µM) and the Plaque accum (Streptococcus mutans [19]) was “No plaque accumulation”. It also gave a PBI (Streptococcus mutans [20]) of 25.6, a PBI (Actinomyces viscosus [21]) of 19.2 and an MIC (Proteus mirabilis) of 15.6 µg/mL (≈ 30.9 µM).
